# Results published in PubChem BioAssay.
# Calls of active or inactive are those of the source.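 The calls were made as follows, unless noted: active = viability at or below 10% of carrier control in both of two separate runs; inconclusive = viability at or below 10% in only one of the two runs; inactive = the rest.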
# What was measured:
# [1] = Her2 expression decrease, cell viability multiplex – SKBR3 breast tumor cells, AlphaScreen, ATP viability, primary screen (AID 461;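 active = Her2 level under about 52% in both replicate screens, with viability over 70% of control, limit read from the data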;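 as to Her2 level: lower value means less Her2 protein in the cells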;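 as to viability: percent of carrier control wells set as 100% viability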); conditions: SKBR3 Her2 protein level, 18-24 h, measured here: SKBR3 viability, ATP luminescence, at 10 µM
# [2] = biological target: Receptor tyrosine-protein kinase erbB-2 (Homo sapiens) (UniProt P04626); assay: as above; conditions: 18-24 h, at 10 µM, stronger effect = lower value
# [3] = reduced viability of SK-BR-3 breast cancer cells – cell-based, 24 h, human, pilot screen (AID 572); conditions: SK-BR-3 viability, CellTiter-Glo luminescence, at 10 µM, stronger effect = lower value;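 also: compound exposure lasted between 18 and 24 h rather than exactly 24 h; 100% = carrier-treated control wells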
# [4] = H69AR cell proliferation blockers – human, duplicate replicates, primary screen (AID 580;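 active = viability at or under a set limit in both replicates, limit being median viability minus 3 SD, cut at about 48% in these data, passing the limit was not always enough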;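 also: 100% = mean luminescence of untreated wells and 0% = no signal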); conditions: H69AR lung tumor cells viability, ATP luminescence, 72 h; at 10 µM; stronger effect = lower value
# [5] = MRP1 drug-resistance reversers in H69AR cells – cell-based, doxorubicin co-treatment, pilot screen (AID 601;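 active = viability loss from added drug above about 55%, and viability with drug at most 40%, in both replicates, limit read from the data, passing the limit was not always enough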); conditions: CellTiter-Glo, 72 h, at 10 µM; for differential viability (reversal): stronger effect = higher value
# [6] = yeast transport mutant growth inhibition pilot in 384-well plates, post-Golgi transport modulator project (AID 636; in the data active = inhibition above about 31%); conditions: absorbance 615 nm, about 18 h, stronger effect = higher value
# [7] = growth suppression of yeast trafficking mutant, preliminary HTS, modulators of trafficking downstream of Golgi apparatus project, 1536-format plate, OD 615 nm (AID 637; in the data active = inhibition above about 30%); conditions: yeast transport mutant growth, absorbance 615 nm, 18 h; stronger effect = higher value
# [8] = HUVEC growth inhibition – cell-based, human, primary screen (AID 575;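 active = viability at or below 30% in both replicate assays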;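 also: 100% = median of untreated cell wells with 0.1% DMSO on each plate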); conditions: HUVEC proliferation, CellTiter-Glo luminescence, 72 h; at 10 µM; stronger effect = lower value
# Outline: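 Test system – primary HUVEC, no more than 12 passages · Dosing – one dose, 10 µM final, 0.1% DMSO · Times – 72 h treatment at 37 °C · Measured by – ATP-based CellTiter-Glo luminescent read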
# [9] = H69AR cells + 2 uM doxorubicin, measured here: viability with 2 uM doxorubicin, stronger effect = lower value
# [10] = H69AR cells, compound alone cytotoxicity
# Receptor tyrosine-protein kinase erbB-2 (Homo sapiens), sequence (P04626 whole entry, looked up): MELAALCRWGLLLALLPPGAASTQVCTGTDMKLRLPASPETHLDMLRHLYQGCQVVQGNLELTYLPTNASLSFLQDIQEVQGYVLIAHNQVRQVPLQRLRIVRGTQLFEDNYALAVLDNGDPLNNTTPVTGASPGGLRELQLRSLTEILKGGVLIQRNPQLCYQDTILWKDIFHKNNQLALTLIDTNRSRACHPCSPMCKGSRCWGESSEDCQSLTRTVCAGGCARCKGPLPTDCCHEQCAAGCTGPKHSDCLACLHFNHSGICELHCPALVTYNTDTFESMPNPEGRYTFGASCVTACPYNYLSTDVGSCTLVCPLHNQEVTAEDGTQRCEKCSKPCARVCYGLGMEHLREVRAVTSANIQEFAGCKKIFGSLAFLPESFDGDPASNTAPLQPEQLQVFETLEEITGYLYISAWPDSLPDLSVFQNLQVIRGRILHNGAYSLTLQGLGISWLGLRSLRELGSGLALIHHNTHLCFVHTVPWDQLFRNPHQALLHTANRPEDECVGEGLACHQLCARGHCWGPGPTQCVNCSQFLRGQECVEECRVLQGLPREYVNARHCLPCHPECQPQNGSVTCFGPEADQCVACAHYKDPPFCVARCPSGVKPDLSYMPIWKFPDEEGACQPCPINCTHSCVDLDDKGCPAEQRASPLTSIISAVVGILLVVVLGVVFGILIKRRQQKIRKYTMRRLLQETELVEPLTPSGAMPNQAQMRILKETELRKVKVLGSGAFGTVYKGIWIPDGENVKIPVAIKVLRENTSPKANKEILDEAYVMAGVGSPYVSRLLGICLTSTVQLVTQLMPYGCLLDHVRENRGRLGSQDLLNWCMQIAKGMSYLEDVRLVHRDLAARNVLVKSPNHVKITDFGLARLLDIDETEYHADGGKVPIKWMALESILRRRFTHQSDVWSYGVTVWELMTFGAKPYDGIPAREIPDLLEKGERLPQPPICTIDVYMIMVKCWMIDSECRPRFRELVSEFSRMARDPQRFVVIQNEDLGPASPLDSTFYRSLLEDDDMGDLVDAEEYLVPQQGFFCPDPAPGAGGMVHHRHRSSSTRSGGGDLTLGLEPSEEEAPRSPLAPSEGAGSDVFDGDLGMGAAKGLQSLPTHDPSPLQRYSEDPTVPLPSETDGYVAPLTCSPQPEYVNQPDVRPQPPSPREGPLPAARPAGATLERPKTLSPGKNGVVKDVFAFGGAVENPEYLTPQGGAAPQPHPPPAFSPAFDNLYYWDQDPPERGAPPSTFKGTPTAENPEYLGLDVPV
smiles,measurement,setting,value
COc1cc(C(=O)Nc2nc(-c3cccs3)cs2)cc(OC)c1OC,viability,[1],86%
same,Her2 level,[2],82% (inactive)
same,viability,[3],86% (inactive)
same,viability,[4],22.9% (active)
same,differential viability (reversal),[5]; H69AR cells + 2 uM doxorubicin,-14.2% (inactive)
same,viability,[5]; [9],37.2%
same,viability,[5]; [10],22.9%
same,inhibition,[6],1.51% (inactive)
same,inhibition,[7],23.6% (inactive)
c1ccc(CN2CCN(c3ncnc4c3[nH]c3ccccc34)CC2)cc1,viability,[1],121%
same,Her2 level,[2],47% (active)
same,viability,[3],121% (inactive)
same,viability,[4],60.6% (inactive)
same,differential viability (reversal),[5]; H69AR cells + 2 uM doxorubicin,-22.6% (inactive)
same,viability,[5]; [9],83.2%
same,viability,[5]; [10],60.6%
same,inhibition,[6],-6% (inactive)
same,inhibition,[7],2.1% (inactive)
COC(=O)Cn1cnc2sc(C)c(S(=O)(=O)N3CCC(C)CC3)c2c1=O,viability,[3],85% (inactive)
same,viability,[8],98.4% (inactive)
same,viability,[4],91.3% (inactive)
same,differential viability (reversal),[5]; H69AR cells + 2 uM doxorubicin,-5.84% (inactive)
same,viability,[5]; [9],97.1%
same,viability,[5]; [10],91.3%
same,inhibition,[6],-1.64% (inactive)
same,inhibition,[7],-0.91% (inactive)
CCOC(=O)c1cc2c(=O)n3cccc(C)c3nc2n(CC2CCCO2)c1=NC(C)=O (configuration not stated),viability,[3],94% (inactive)
same,viability,[8],109% (inactive)
same,viability,[4],81.3% (inactive)
same,differential viability (reversal),[5]; H69AR cells + 2 uM doxorubicin,61.6% (active)
same,viability,[5]; [9],19.6%
same,viability,[5]; [10],81.3%
same,inhibition,[6],-5.14% (inactive)
same,inhibition,[7],0.91% (inactive)
CCOC(=O)N1CCN(C(=O)c2ccc3c(=O)n(Cc4ccc(OC)cc4)c(=S)[nH]c3c2)CC1,viability,[3],99% (inactive)
same,viability,[8],64.6% (inactive)
same,viability,[4],72.5% (inactive)
same,differential viability (reversal),[5]; H69AR cells + 2 uM doxorubicin,47.4% (inactive)
same,viability,[5]; [9],25.1%
same,viability,[5]; [10],72.5%
same,inhibition,[6],-0.13% (inactive)
same,inhibition,[7],-5.08% (inactive)
CC(=O)Oc1cccc2c1C(=O)c1c(OC(C)=O)cc(C(=O)O)cc1C2=O,viability,[3],90% (inactive)
same,viability,[8],60.2% (inactive)
same,viability,[4],86.7% (inactive)
same,differential viability (reversal),[5]; H69AR cells + 2 uM doxorubicin,0.27% (inactive)
same,viability,[5]; [9],86.4%
same,viability,[5]; [10],86.7%
same,inhibition,[6],4.16% (inactive)
same,inhibition,[7],7.17% (inactive)
COc1ccccc1NC(=O)N(Cc1ccco1)Cc1cc2cccc(C)c2[nH]c1=O,viability,[3],90% (inactive)
same,viability,[8],70.9% (inactive)
same,viability,[4],75.8% (inactive)
same,differential viability (reversal),[5]; H69AR cells + 2 uM doxorubicin,1.06% (inactive)
same,viability,[5]; [9],74.7%
same,viability,[5]; [10],75.8%
same,inhibition,[6],-8.27% (inactive)
same,inhibition,[7],-1.45% (inactive)
CCN1C(=O)CC(N2CCC(Nc3ccc(F)cc3)CC2)C1=O (configuration not stated),viability,[3],78% (inactive)
same,viability,[8],93.5% (inactive)
same,viability,[4],92.3% (inactive)
same,differential viability (reversal),[5]; H69AR cells + 2 uM doxorubicin,1.94% (inactive)
same,viability,[5]; [9],90.3%
same,viability,[5]; [10],92.3%
same,inhibition,[6],-0.65% (inactive)
same,inhibition,[7],-0.98% (inactive)
COCCn1nnnc1CN1CCC(Cc2ccccc2)CC1,viability,[3],134% (inactive)
same,viability,[8],102% (inactive)
same,viability,[4],95.3% (inactive)
same,differential viability (reversal),[5]; H69AR cells + 2 uM doxorubicin,5.17% (inactive)
same,viability,[5]; [9],90.1%
same,viability,[5]; [10],95.3%
same,inhibition,[6],-3.84% (inactive)
same,inhibition,[7],4.68% (inactive)
CCC(C(=O)OCCN(CC)CC)c1ccccc1 (configuration not stated),viability,[3],114% (inactive)
same,viability,[8],86.8% (inactive)
same,viability,[4],86.7% (inactive)
same,differential viability (reversal),[5]; H69AR cells + 2 uM doxorubicin,-0.8% (inactive)
same,viability,[5]; [9],87.5%
same,viability,[5]; [10],86.7%
same,inhibition,[6],-1.56% (inactive)
same,inhibition,[7],2.33% (inactive)
O=C(CSc1nnc(-c2ccco2)n1CC1CCCO1)N1CCCCC1 (configuration not stated),viability,[3],94% (inactive)
same,viability,[8],106% (inactive)
same,viability,[4],97.6% (inactive)
same,differential viability (reversal),[5]; H69AR cells + 2 uM doxorubicin,4.84% (inactive)
same,viability,[5]; [9],92.7%
same,viability,[5]; [10],97.6%
same,inhibition,[6],-3.6% (inactive)
same,inhibition,[7],0.36% (inactive)
COCCSc1nnc(NC(=O)CSCc2ccccc2)s1,viability,[3],102% (inactive)
same,viability,[8],103% (inactive)
same,viability,[4],93.1% (inactive)
same,differential viability (reversal),[5]; H69AR cells + 2 uM doxorubicin,6.87% (inactive)
same,viability,[5]; [9],86.3%
same,viability,[5]; [10],93.1%
same,inhibition,[6],-11% (inactive)
same,inhibition,[7],0.97% (inactive)
COc1ccc(OC)c(NC(=O)C23CCC(C)(C(=O)C2)C3(C)C)c1 (configuration not stated),viability,[3],72% (inactive)
same,viability,[8],101% (inactive)
same,viability,[4],102% (inactive)
same,differential viability (reversal),[5]; H69AR cells + 2 uM doxorubicin,-0.69% (inactive)
same,viability,[5]; [9],103%
same,viability,[5]; [10],102%
same,inhibition,[6],-6.3% (inactive)
same,inhibition,[7],-2.73% (inactive)
CN1CCN(C2=Nc3ccccc3Oc3ccc(Cl)cc32)CC1,viability,[3],80% (inactive)
same,viability,[8],59.7% (inactive)
same,viability,[4],73.6% (inactive)
same,differential viability (reversal),[5]; H69AR cells + 2 uM doxorubicin,48.3% (inactive)
same,viability,[5]; [9],25.3%
same,viability,[5]; [10],73.6%
same,inhibition,[6],-3.38% (inactive)
same,inhibition,[7],-1.83% (inactive)
CCCC(=O)Nc1c2c(nn1-c1ccc(OC)cc1)CS(=O)C2 (configuration not stated),viability,[3],103% (inactive)
same,viability,[8],109% (inactive)
same,viability,[4],102% (inactive)
same,differential viability (reversal),[5]; H69AR cells + 2 uM doxorubicin,9.39% (inactive)
same,viability,[5]; [9],92.8%
same,viability,[5]; [10],102%
same,inhibition,[6],-2.73% (inactive)
same,inhibition,[7],6.07% (inactive)
O=C(Nc1ccc(F)cc1)NC1CCN(Cc2nnnn2Cc2ccco2)CC1,viability,[3],92% (inactive)
same,viability,[8],70.5% (inactive)
same,viability,[4],88.2% (inactive)
same,differential viability (reversal),[5]; H69AR cells + 2 uM doxorubicin,-0.315% (inactive)
same,viability,[5]; [9],88.5%
same,viability,[5]; [10],88.2%
same,inhibition,[6],-5.21% (inactive)
same,inhibition,[7],-7.9% (inactive)
O=C(CSc1nnc(-c2ccco2)n1-c1ccccc1)N1CCN(C(=O)c2ccco2)CC1,viability,[3],137% (inactive)
same,viability,[8],80.3% (inactive)
same,viability,[4],84.4% (inactive)
same,differential viability (reversal),[5]; H69AR cells + 2 uM doxorubicin,-1.54% (inactive)
same,viability,[5]; [9],85.9%
same,viability,[5]; [10],84.4%
same,inhibition,[6],-1.17% (inactive)
same,inhibition,[7],-0.82% (inactive)
O=C(Nc1nnc(SCC(=O)N2CCCCC2)s1)C1CCCCC1,viability,[3],81% (inactive)
same,viability,[8],103% (inactive)
same,viability,[4],101% (inactive)
same,differential viability (reversal),[5]; H69AR cells + 2 uM doxorubicin,12.6% (inactive)
same,viability,[5]; [9],88.8%
same,viability,[5]; [10],101%
same,inhibition,[6],-2.13% (inactive)
same,inhibition,[7],0.73% (inactive)
Cc1ccc(Cn2nnc(C(=O)Nc3cccc(C)c3C)c2N)cc1,viability,[3],97% (inactive)
same,viability,[8],63.1% (inactive)
same,viability,[4],86.2% (inactive)
same,differential viability (reversal),[5]; H69AR cells + 2 uM doxorubicin,-7.94% (inactive)
same,viability,[5]; [9],94.1%
same,viability,[5]; [10],86.2%
same,inhibition,[6],-6.1% (inactive)
same,inhibition,[7],-2.3% (inactive)
CC(=O)OCC(=O)[C@@]1(O)CC[C@H]2[C@@H]3CCC4=CC(=O)C=C[C@]4(C)[C@H]3[C@@H](O)C[C@@]21C,viability,[3],82% (inactive)
same,viability,[8],91.5% (inactive)
same,viability,[4],91.1% (inactive)
same,differential viability (reversal),[5]; H69AR cells + 2 uM doxorubicin,-7.15% (inactive)
same,viability,[5]; [9],98.2%
same,viability,[5]; [10],91.1%
same,inhibition,[6],1.56% (inactive)
same,inhibition,[7],-1.83% (inactive)
O=C(NCCCN1CCCC1=O)c1ccc2c(=O)n(Cc3ccco3)c(=S)[nH]c2c1,viability,[3],97% (inactive)
same,viability,[8],105% (inactive)
same,viability,[4],99.6% (inactive)
same,differential viability (reversal),[5]; H69AR cells + 2 uM doxorubicin,7.89% (inactive)
same,viability,[5]; [9],91.7%
same,viability,[5]; [10],99.6%
same,inhibition,[6],1.95% (inactive)
same,inhibition,[7],10.5% (inactive)
CN(C)c1ccc(NC(=O)c2ccncc2)c2ccccc12,viability,[3],113% (inactive)
same,viability,[8],108% (inactive)
same,viability,[4],101% (inactive)
same,differential viability (reversal),[5]; H69AR cells + 2 uM doxorubicin,5.85% (inactive)
same,viability,[5]; [9],95.2%
same,viability,[5]; [10],101%
same,inhibition,[6],-7.43% (inactive)
same,inhibition,[7],-0.73% (inactive)
Cn1c(=O)c2c(nc(NCCCO)n2Cc2cccc(Br)c2)n(C)c1=O,viability,[3],91% (inactive)
same,viability,[8],104% (inactive)
same,viability,[4],85.7% (inactive)
same,differential viability (reversal),[5]; H69AR cells + 2 uM doxorubicin,0.26% (inactive)
same,viability,[5]; [9],85.4%
same,viability,[5]; [10],85.7%
same,inhibition,[6],-5.73% (inactive)
same,inhibition,[7],3.64% (inactive)
O=C(CSCc1n[nH]c(=O)[nH]1)NCCOc1cccc(Oc2ccccc2)c1,viability,[3],103% (inactive)
same,viability,[8],102% (inactive)
same,viability,[4],104% (inactive)
same,differential viability (reversal),[5]; H69AR cells + 2 uM doxorubicin,3.55% (inactive)
same,viability,[5]; [9],100%
same,viability,[5]; [10],104%
same,inhibition,[6],-1.2% (inactive)
same,inhibition,[7],2.73% (inactive)
O=C(CSc1nnc(Cc2ccccc2)n1-c1cccc(Cl)c1)N1CCOCC1,viability,[3],106% (inactive)
same,viability,[8],94.2% (inactive)
same,viability,[4],85.6% (inactive)
same,differential viability (reversal),[5]; H69AR cells + 2 uM doxorubicin,4.24% (inactive)
same,viability,[5]; [9],81.3%
same,viability,[5]; [10],85.6%
same,inhibition,[6],-4.8% (inactive)
same,inhibition,[7],-7.64% (inactive)
